Test results reported in ChEMBL document CHEMBL3997850 (ACS Med Chem Lett, 2017).

Experiments:
[1] = molecular target: T1, Nuclear receptor subfamily 1 group I member 2 (Homo sapiens, UniProt O75469); assay: Induction of PXR (unknown origin) expressed in human HepG2 cells after 24 hrs by dual-glo luciferase reporter gene assay; type: ADME, cell-based
T1 sequence (O75469 whole entry): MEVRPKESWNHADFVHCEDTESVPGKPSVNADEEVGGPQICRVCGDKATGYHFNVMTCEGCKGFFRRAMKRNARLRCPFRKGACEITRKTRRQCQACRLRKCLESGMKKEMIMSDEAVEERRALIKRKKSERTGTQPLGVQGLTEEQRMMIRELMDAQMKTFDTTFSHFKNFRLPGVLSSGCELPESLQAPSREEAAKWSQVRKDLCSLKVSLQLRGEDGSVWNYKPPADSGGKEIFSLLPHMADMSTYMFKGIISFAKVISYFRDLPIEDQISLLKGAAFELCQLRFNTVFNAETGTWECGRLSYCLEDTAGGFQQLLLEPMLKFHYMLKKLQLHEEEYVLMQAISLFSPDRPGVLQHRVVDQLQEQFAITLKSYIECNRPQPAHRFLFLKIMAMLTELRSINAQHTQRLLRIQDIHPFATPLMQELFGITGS
Procedure, shortened: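 HepG2 cells transfected with human or rat PXR/CYP3A4 reporter, grown 24 h in phenol-red-free MEM with 2 mM L-glutamine and 10% charcoal-stripped FBS at 37 °C, 5% CO2. Compound added at 10 µM final with 0.6% DMSO for 24 h. Dual-Glo firefly then Renilla luminescence read; firefly/Renilla ratio normalized to control-compound wells as % induction.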

Cytochrome P450 1A2 = molecular target: T2, Cytochrome P450 1A2 (Homo sapiens, UniProt P05177); assay: Inhibition of recombinant human CYP1A2 assessed as decrease in hydroxylation of 7-benzyloxy-4-trifluoromethyl-coumarin by fluorescence assay; type: ADME; settings: recombinant enzyme
T2 sequence (P05177 whole entry): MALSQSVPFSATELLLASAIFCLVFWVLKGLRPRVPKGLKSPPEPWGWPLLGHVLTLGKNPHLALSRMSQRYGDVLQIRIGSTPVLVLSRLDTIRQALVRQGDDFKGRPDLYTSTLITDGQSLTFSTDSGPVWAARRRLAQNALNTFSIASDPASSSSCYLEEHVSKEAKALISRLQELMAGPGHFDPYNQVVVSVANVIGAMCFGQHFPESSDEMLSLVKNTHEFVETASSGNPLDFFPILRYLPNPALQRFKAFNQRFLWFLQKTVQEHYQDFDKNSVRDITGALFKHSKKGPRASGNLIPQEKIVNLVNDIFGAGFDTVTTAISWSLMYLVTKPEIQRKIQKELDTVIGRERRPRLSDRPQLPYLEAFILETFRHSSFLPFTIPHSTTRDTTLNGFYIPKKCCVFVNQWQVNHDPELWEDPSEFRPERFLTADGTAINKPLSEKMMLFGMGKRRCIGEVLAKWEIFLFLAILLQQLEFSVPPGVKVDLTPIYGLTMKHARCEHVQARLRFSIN
Procedure, shortened: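 Recombinant human CYP1A2 or CYP3A4 with 7-benzyloxy-4-trifluoromethyl-coumarin at Km concentration; hydroxylation read by fluorescence. Inhibitor tested at 0–25 µM.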

Cytochrome P450 2D6 = Cytochrome P450 2D6 (Homo sapiens, UniProt P10635); assay: Inhibition of recombinant human CYP2D6 assessed as decrease in hydroxylation of 7-methoxy-4-methylcoumarin by fluorimetric method; type: ADME; settings: recombinant enzyme
Cytochrome P450 2D6, sequence (P10635 whole entry): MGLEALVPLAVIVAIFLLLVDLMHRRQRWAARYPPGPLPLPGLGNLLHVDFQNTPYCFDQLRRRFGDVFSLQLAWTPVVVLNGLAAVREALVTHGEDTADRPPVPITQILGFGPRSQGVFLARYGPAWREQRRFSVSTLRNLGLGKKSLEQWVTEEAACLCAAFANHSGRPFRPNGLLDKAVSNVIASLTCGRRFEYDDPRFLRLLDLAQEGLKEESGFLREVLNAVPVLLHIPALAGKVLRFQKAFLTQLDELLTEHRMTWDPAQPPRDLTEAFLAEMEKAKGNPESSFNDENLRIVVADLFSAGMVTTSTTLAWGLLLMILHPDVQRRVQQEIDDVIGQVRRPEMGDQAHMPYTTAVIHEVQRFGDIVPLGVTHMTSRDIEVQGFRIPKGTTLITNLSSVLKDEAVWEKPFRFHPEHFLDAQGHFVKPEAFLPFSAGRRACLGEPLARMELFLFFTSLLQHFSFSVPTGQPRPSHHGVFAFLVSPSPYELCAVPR
Procedure, shortened: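 Recombinant human isozymes with substrate at Km concentration: CYP2C9 with 7-methoxy-4-(trifluoromethyl)coumarin, CYP2D6 with 7-methoxy-4-methylcoumarin. Hydroxylation read fluorimetrically, inhibitor 0–25 µM.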

[2] = Volume of distribution at steady state in rat at 5 mg/kg, iv or 5 mg/kg, po by LC/MS/MS analysis; type: ADME, organism-based; settings: in vivo, read-out: Vdss
Procedure, shortened: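 Male rats, 5 mg/kg IV in 10% DMAC/saline or 5 mg/kg oral in 0.5% aqueous methylcellulose. Plasma (EDTA) sampled pre-dose to 24 h. Quantified by acetonitrile precipitation and LC/MS/MS (2–10000 nM range, 0.1 mL). Non-compartmental analysis of concentration–time data.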

[3] = Half life in beagle dog at 10 mg/kg, po by LC/MS/MS analysis; type: ADME, organism-based, Canis lupus familiaris; settings: in vivo
Procedure, shortened: (§1)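 Male beagle dogs dosed 5 mg/kg IV in 10% DMAC in saline or 10 mg/kg oral in 5% DMAC in 0.5% methylcellulose. EDTA blood taken from pre-dose to 24 h and spun to plasma. Plasma proteins precipitated with acetonitrile, then LC/MS/MS (linear 2–10000 nM, 0.1 mL plasma). Parameters derived by non-compartmental analysis.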

[4] = Half life in beagle dog at 5 mg/kg, iv by LC/MS/MS analysis; type: ADME, organism-based, Canis lupus familiaris; settings: in vivo; procedure, shortened: as §1
Canis familiaris [5] = assay: AUC in beagle dog at 5 mg/kg, iv or 10 mg/kg, po by LC/MS/MS analysis; type: ADME, organism-based, Canis lupus familiaris; settings: in vivo; procedure, shortened: as §1
Mus musculus = assay: Toxicity in mouse assessed as change in body weight up to 2000 mg/kg/day after 28 days; type: organism-based; settings: in vivo, 672 h
Canis familiaris [6] = assay: Toxicity in dog assessed as change in body weight up to 500 mg/kg/day after 28 days; type: organism-based, Canis lupus familiaris; settings: in vivo, 672 h

## NS(=O)(=O)NCCNc1nonc1C(=NO)Nc1ccc(F)c(Br)c1 [EPACADOSTAT]
[1]
  Activity: Not Active
Cytochrome P450 1A2
  inhibition (INH): Not Active
Cytochrome P450 2D6
  inhibition (INH): Not Active
[2]
  Vd: 2 L/kg
[3]
  half-life: 294 min
[4]
  half-life: 186 min
Canis familiaris [5]
  AUC: 29 µM·h
Mus musculus
  Activity: Non-Toxic
Canis familiaris [6]
  Activity: Non-Toxic
